This note sets out measurements from PMC6054836 (Molecular Vision, 2018).

Like-named read-outs stand apart in the source and are kept apart here.

In one test the target is PKCα (Homo sapiens, UniProt P17252). Briefly: In vitro PKC inhibition assay. The test is classed as biochemical. To be noted: read-out: IC50 PKCα; purified human recombinant PKCα, 15 min, room temperature. The method, boiled down:
(§1)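 Purified human recombinant PKC isoforms incubated at room temperature with ATP and isoform-specific substrates (25 to 400 nM) plus increasing concentrations of test compound (C8–C18 alkyl benzyl quaternary ammonium class). TR-FRET detection (LANCE or HTRF). Percent inhibition of control activity; IC50 and Hill coefficient from nonlinear Hill-equation fits of mean replicate values.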

The target of another test is PKCβ1 (Homo sapiens, UniProt P05771). Briefly: In vitro PKC inhibition assay. The test is classed as biochemical. To be noted: read-out: IC50 PKCβ1; purified human recombinant PKCβ1, 30 min, room temperature. The essentials:
as §1

Another test addresses PKCβ2 (Homo sapiens, UniProt P05771). As to the kind of experiment: In vitro PKC inhibition assay. The following applies: read-out: IC50 PKCβ2; purified human recombinant PKCβ2, 15 min, room temperature. The format is biochemical. The essentials:
as §1

For the next test, the target named is PKCδ (Homo sapiens, UniProt Q05655). Briefly: In vitro PKC inhibition assay. The format is biochemical. The following applies: read-out: IC50 PKCδ; purified human recombinant PKCδ, 30 min, room temperature. The method, boiled down: as §1
The next test concerns PBMCs (LPS). Briefly: Marker secretion inhibition in LPS-stimulated PBMCs. The test is classed as cell-based. To be noted: Homo sapiens, PBMC. The method, boiled down:
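PBMCs were Ficoll-isolated from one donor's blood and cultured in RPMI 1640 with 10% heat-inactivated FBS, 2 mM glutamine and pen/strep at 37 °C, 5% CO2. Test compound was given in a 30-min preincubation, then in fresh medium with LPS for 24 h. IL-6, IL-8 and IL-12 in supernatant were measured by flow-cytometric bead array. Results are % inhibition versus stimulated cells, mean ± SEM of triplicates.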

PKCβ1, sequence (P05771 whole entry): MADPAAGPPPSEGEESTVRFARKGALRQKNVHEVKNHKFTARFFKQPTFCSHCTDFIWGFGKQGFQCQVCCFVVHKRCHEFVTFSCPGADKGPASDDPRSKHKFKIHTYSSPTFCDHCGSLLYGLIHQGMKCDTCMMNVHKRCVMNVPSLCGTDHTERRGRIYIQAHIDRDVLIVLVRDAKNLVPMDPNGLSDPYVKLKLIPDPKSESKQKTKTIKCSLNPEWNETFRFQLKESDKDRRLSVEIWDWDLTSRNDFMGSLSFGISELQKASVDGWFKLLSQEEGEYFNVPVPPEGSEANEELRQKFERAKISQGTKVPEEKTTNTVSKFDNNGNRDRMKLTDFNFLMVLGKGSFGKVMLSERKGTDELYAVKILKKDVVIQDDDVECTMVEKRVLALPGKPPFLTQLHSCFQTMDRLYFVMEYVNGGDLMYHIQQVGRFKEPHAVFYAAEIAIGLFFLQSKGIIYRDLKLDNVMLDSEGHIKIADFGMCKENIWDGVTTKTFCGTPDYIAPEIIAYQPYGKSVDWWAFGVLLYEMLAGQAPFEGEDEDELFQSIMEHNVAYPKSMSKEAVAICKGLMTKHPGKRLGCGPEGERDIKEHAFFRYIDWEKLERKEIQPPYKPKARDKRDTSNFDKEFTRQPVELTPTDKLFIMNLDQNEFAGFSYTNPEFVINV
PKCδ, sequence (Q05655 whole entry): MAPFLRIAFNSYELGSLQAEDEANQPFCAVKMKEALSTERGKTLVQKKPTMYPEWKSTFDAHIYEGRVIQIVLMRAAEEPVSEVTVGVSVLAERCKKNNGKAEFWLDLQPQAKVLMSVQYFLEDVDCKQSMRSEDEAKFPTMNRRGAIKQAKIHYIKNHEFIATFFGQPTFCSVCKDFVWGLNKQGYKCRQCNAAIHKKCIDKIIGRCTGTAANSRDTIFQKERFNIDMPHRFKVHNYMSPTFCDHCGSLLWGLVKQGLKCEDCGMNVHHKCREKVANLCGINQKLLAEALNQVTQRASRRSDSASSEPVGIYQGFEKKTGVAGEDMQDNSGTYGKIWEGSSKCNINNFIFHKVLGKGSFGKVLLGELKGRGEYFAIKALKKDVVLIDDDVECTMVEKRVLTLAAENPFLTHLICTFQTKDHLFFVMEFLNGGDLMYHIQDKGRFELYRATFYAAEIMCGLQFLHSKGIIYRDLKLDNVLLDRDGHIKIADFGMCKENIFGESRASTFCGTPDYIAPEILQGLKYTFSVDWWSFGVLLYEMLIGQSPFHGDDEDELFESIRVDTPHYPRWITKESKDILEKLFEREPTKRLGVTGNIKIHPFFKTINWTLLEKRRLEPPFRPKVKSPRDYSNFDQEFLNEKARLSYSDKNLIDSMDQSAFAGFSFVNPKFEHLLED
PKCβ2, sequence (P05771 1-673 isoform P05771-2): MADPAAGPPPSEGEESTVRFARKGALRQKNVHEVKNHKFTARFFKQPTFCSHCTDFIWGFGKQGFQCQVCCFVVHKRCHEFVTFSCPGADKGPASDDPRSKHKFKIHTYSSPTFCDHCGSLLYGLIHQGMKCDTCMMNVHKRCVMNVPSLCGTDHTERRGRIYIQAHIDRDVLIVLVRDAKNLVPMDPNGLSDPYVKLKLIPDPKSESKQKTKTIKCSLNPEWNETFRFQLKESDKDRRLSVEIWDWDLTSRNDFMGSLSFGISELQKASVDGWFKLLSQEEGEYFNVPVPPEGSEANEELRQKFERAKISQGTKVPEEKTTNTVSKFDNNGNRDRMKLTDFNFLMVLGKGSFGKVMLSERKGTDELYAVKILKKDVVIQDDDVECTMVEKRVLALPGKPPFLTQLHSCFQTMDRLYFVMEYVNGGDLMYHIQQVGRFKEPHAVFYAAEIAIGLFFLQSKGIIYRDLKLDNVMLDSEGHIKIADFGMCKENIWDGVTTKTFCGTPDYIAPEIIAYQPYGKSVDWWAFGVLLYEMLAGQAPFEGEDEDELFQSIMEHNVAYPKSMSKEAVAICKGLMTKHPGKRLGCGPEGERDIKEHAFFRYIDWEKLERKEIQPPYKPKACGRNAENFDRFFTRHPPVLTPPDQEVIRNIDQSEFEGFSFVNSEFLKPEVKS

In the case of `CCCCCCCCCCCCCC[N+](C)(C)Cc1ccccc1` [C14], the IC50 at PKCα was 5.4 µM; at PKCβ1, 10.1 µM; at PKCβ2 it was 14.1 µM; at PKCδ, over 109 µM.
Turning to `CCCCCCCC[N+](C)(C)Cc1ccccc1` [C8], the values for the IC50 at PKCα, on PKCβ1 and on PKCβ2 were over 141 µM, over 101 µM and over 101 µM, respectively.
Turning to `C[C@@H]1C[C@H]2[C@@H]3CCC4=CC(=O)C=C[C@]4(C)[C@@]3(F)[C@@H](O)C[C@]2(C)[C@@]1(O)C(=O)CO` [DXM, dexamethasone], the inhibition at 0.1 µM in the test with PBMCs (LPS) (read-out: % of marker secretion inhibition, IL6) is 72 ± 1%; in the test on PBMCs (LPS) (read-out: % of marker secretion inhibition, IL8), 68 ± 2%; in the test on PBMCs (LPS) (read-out: % of marker secretion inhibition, IL12), 97 ± 1%; with PBMCs (LPS) (read-out: % of marker secretion inhibition, TNFα), 85 ± 1%.
With `CCCCCCCCCC[N+](C)(C)Cc1ccccc1` [C10], the half-maximal inhibitory concentration (IC50) on PKCα is over 128 µM; on PKCβ1, over 101 µM; at PKCβ2, over 101 µM; at PKCδ, over 128 µM.
Consider `CCCCCCCCCCCCCCCC[N+](C)(C)Cc1ccccc1` [C16 (CKC), cetalkonium chloride], for which the 50% inhibitory concentration (IC50) on PKCβ1 and on PKCβ2 was over 101 µM throughout.
`CCCCCCCCCCCCCCCCCC[N+](C)(C)Cc1ccccc1` [C18]: the values for the IC50 on PKCα, at PKCβ1 and on PKCβ2 were 11.7 µM, 74.6 µM and 39.3 µM, respectively.
For the molecule `CCCCCCCCCCCC[N+](C)(C)Cc1ccccc1` [C12], the IC50 at PKCα was 22.6 µM; on PKCβ1 it was 58.8 µM; at PKCβ2, 58.8 µM; on PKCδ, over 118 µM.

For orientation: IC50 means the concentration that inhibits the measured activity by half. Usually inhibition stands for the drop in the measured response relative to a control, in per cent.
